ChEMBL document CHEMBL1134385, “Flexible estrogen receptor modulators: design, synthesis, and antagonistic effects in human MCF-7 breast cancer cells” (J Med Chem, 2001)

What was measured:
[1] = target: Estrogen receptor (Homo sapiens, UniProt Q92731+P03372); assay: Binding affinity for estrogen receptor.; format: protein assay
[2] = test system: MCF7; assay: Antiproliferative activity against Human MCF-7 Breast cancer cell line in vitro.; format: functional, cell-based
Procedure, shortened: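 MCF-7 cells grown in Eagle's MEM with 10% fetal calf serum and 1% nonessential amino acids, 5% CO2. Seeded at 1.5×10^4 per well, 24 h at 37 °C, then dosed from ethanol stocks over 1 nM-100 μM (vehicle 1% v/v) for 72 h. MTT at 1 mg/mL final, 2 h in the dark, DMSO solubilization, A570. Viability relative to vehicle control; IC50 from triplicate means.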

`CC/C(=C(\Cc1ccccc1)c1ccc(OCN(C)C)cc1)c1ccccc1` was tested, and the Ki [1] was 0.503 µM and the IC50 [2] was 21.7 µM.
